Experimental data published in ChEMBL document CHEMBL1130334, “Effect of plasma protein binding on in vivo activity and brain penetration of glycine/NMDA receptor antagonists” (J Med Chem, 1997).

Tests used:
[1] = protein binding index(PBI) is the ratio of binding affinities for the displacement of [3H]- glycine from rat cortical membranes in the presence and absence of 0.2% human serum albumin; format: cell membranes; conditions: Membrane
Procedure, shortened: (§1)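 [³H]glycine displacement from rat cortical membranes, with and without 0.2% (w/v) human serum albumin. Separation by centrifugation. Index = IC50 with albumin / IC50 without albumin.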

[2] = Partition coefficient (logP); format: physicochemical; conditions: octanol/water
Procedure, shortened: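 Octanol/pH 7.4 buffer partition; values were either measured or calculated from tables of π values.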

[3] = system: Mus musculus; assay: Anti convulsant activity of compound was measured by its ability to protect against audiogenic seizure in DBA/2 mice when dosed intraperitoneally 30 min prior to seizure induction.; format: functional; conditions: ip
Procedure, shortened: (§2)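 DBA/2 mice, compound dosed intraperitoneally 30 min before induction of audiogenic seizures. Reported as ED50 (mg/kg and μmol/kg) or as number protected/number tested at a single dose. For some compounds the test was run 10 min after dosing.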

[4] = molecular target: Albumin (Homo sapiens, UniProt P02768); assay: Human serum albumin index was measured by retention time on an HPLC column containing human albumin
Albumin, sequence (P02768 whole entry): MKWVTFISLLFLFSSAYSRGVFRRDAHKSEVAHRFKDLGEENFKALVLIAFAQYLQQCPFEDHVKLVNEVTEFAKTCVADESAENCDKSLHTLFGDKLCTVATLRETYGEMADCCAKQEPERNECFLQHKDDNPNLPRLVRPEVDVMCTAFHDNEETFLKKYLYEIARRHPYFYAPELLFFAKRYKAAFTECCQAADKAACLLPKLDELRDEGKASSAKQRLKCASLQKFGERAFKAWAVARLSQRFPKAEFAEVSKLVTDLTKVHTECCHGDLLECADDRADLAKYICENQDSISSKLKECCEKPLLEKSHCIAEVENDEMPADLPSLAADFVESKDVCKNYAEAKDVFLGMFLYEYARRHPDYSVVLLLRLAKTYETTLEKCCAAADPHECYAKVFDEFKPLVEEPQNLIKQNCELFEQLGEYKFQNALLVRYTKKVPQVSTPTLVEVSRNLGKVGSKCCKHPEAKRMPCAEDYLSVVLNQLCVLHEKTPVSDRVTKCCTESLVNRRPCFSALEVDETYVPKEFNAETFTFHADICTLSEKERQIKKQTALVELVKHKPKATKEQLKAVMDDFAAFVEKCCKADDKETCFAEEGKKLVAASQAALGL
Procedure, shortened: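 HPLC on a column containing human serum albumin. Retention volume of each compound is divided by that of a reference standard and normalized so the standard equals 100.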

[5] = system: Mus musculus; assay: Anticonvulsant activity measured by its ability to protect against audiogenic seizure in DBA/2 mice when dosed intraperitoneally 30 min prior to seizure induction.; format: functional; conditions: ip; procedure, shortened: as §2
[6] = system: Mus musculus; assay: Ability of intravenously administered compound to prevent seizures, induced by NMDLA (500 mg/kg sc) in mice; format: functional
Procedure, shortened: (§3)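 Swiss Webster mice; seizures induced by N-methyl-D,L-aspartate 500 mg/kg sc. Test compound given iv 15 min before NMDLA. Where warfarin is used, it is given iv 15 min before the test compound.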

[7] = species on record: Rattus norvegicus; assay: Clearance into cortex from rat plasma or PBS; format: ADME, organism-based; conditions: in vivo
Procedure, shortened: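 Rat in situ brain perfusion (Takasato method, Gratton modifications). Compound is dissolved in phosphate-buffered saline and perfused 10 s, or dissolved in rat plasma and perfused 60 s. Drug in cortex is measured and clearance from the perfusate into cortex is calculated (mL s⁻¹ g⁻¹ × 10⁴). Mean with SEM, n = 4.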

[8] = system: Mus musculus; assay: Ability of intravenously administered compound to prevent seizures, induced by NMDLA (500 mg/kg sc) in mice, in the presence of 60 mg/kg of warfarin; format: functional; conditions: route intravenous; procedure, shortened: as §3
[9] = system: Mus musculus; assay: Ability of intravenously administered compound to prevent seizures, induced by NMDLA (500 mg/kg sc) in mice, in the presence of 100 mg/kg of warfarin; format: functional; conditions: route intravenous; procedure, shortened: as §3
[10] = molecular target: Glutamate NMDA receptor (Rattus norvegicus) (UniProt P35439+Q00959+Q00960+Q00961+Q62645+Q8VHN2+Q9R1M7); assay: Protein binding index(PBI) reflects the relative displacement of [3H]glycine from rat cortical membranes in the presence and absence of 0.2% human serum albumin; format: cell membranes; conditions: Membrane; procedure, shortened: as §1

SMILES | PBI [1] | logP [2] | ED50 [3] [mg/kg] | HSAI [4] | ED50 [5] [mg/kg] | ED50 [6] [mg/kg] | Cortex_Clearance [7] | ED50 [8] [mg/kg] | ED50 [9] [mg/kg] | PBI [10]
O=c1[nH]c2cc(Cl)ccc2c(O)c1-c1ccccc1 | 37 | 1.6 | 4.5 | 10 | – | – | – | – | – | –
O=c1[nH]c2cc(Cl)ccc2c(O)c1-c1cccc(Oc2ccccc2)c1 | – | 2.9 | – | 100 | 0.88 | 3.6 | 0 ml s-1 (10e4*g)-1 | 1.9 | 0.64 | 94
